Experimental data published in article PMC7228743 (Science Advances, 2020).

What was measured:
Serum stability assay = type: in vitro ADME; conditions: 25% (v/v) pooled human serum, 37°C, 24 hours; RP-HPLC peak area at 215 nm
Method in brief: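 Peptides dissolved in H2O/MeCN (70:30 v/v), diluted into 25% (v/v) aqueous pooled serum from human male AB plasma, and held at 37°C for 24 hours. Samples were quenched with an equal volume of MeCN on ice for 20 min, then centrifuged at 4°C for 15 min. Supernatant was diluted in H2O (0.1% TFA) to 0.1 mg/ml and run on RP-HPLC. Intact peptide was taken from the elution peak area at 215 nm.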

hGLP-1R = hGLP-1R (Homo sapiens, UniProt P43220); test: In vitro GLP-1R activation assay; type: cell-based; conditions: ratio of cAMP EC50 values, 39.79 nM versus […]
hGLP-1R, sequence (P43220 24-463): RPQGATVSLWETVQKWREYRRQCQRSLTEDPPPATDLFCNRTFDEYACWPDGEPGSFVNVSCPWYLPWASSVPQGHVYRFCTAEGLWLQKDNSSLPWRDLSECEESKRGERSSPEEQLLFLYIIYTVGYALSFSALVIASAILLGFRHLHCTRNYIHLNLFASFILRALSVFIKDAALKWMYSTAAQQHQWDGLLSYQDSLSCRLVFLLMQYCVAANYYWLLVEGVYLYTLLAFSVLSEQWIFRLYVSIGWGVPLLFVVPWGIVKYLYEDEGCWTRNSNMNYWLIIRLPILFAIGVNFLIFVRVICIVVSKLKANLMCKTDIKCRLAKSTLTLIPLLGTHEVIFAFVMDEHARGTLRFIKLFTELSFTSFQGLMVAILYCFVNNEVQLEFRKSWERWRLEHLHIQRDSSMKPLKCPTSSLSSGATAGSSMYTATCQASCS

| Stability in the presence of serum (in words) (Serum stability assay) | Potency of 3 relative to capped GLP-1 2 (fold lower) (hGLP-1R) | SMILES |
| --- | --- | --- |
| remarkable stability |  | CC[C@H](C)[C@@H](CN(CC(=O)N[C@@H](Cc1c[nH]c2ccccc12)CN(CC(=O)N[C@H](CN(CC(=O)NCCN(CC(N)=O)S(=O)(=O)CCN)S(=O)(=O)CCN)C(C)C)S(=O)(=O)CC(C)C)S(C)(=O)=O)NC(=O)CN(C[C@H](CCC(=O)O)NC(=O)CN(C[C@H](C)NC(=O)CN(C[C@H](CCCCN)NC(=O)CN(C[C@H](CCC(=O)O)NC(=O)CN(C[C@H](Cc1ccc(O)cc1)NC(=O)CN(C[C@H](CO)NC(=O)CN(C[C@H](CC(=O)O)NC(=O)CN(C[C@@H](NC(=O)CN(C[C@@H](NC(=O)CN(C[C@H](CCC(=O)O)NC(=O)CN(C[C@H](Cc1ccccc1)NC(C)=O)S(C)(=O)=O)S(C)(=O)=O)[C@@H](C)O)S(=O)(=O)Cc1ccccc1)[C@@H](C)O)S(C)(=O)=O)S(=O)(=O)CC(C)C)S(=O)(=O)c1ccc(OC)cc1)S(=O)(=O)CC(C)C)S(C)(=O)=O)S(C)(=O)=O)S(=O)(=O)CCN)S(=O)(=O)Cc1ccccc1 [compound 5] |
| remarkable stability | ~ 10 fold | CC[C@H](C)[C@@H](CN(CC(=O)N[C@@H](Cc1c[nH]c2ccccc12)CN(CC(=O)N[C@H](CN(CC(=O)NCCN(CC(N)=O)S(=O)(=O)CCN)S(=O)(=O)CCN)C(C)C)S(=O)(=O)CC(C)C)S(C)(=O)=O)NC(=O)CN(C[C@H](CCC(=O)O)NC(=O)CN(C[C@H](C)NC(=O)CN(C[C@H](CCCCN)NC(=O)CN(C[C@H](CCC(=O)O)NC(=O)CN(C[C@H](Cc1ccc(O)cc1)NC(=O)CN(C[C@H](CO)NC(=O)CN(C[C@H](CC(=O)O)NC(=O)CN(C[C@@H](NC(=O)CN(C[C@@H](NC(=O)CN(C[C@H](CCC(=O)O)NC(=O)CN(C[C@H](Cc1ccccc1)NC(C)=O)S(C)(=O)=O)S(C)(=O)=O)[C@@H](C)O)S(=O)(=O)Cc1ccccc1)[C@@H](C)O)S(C)(=O)=O)S(=O)(=O)CC(C)C)S(C)(=O)=O)S(=O)(=O)CC(C)C)S(C)(=O)=O)S(C)(=O)=O)S(=O)(=O)CCN)S(=O)(=O)Cc1ccccc1 [compound 3] |
